ChEMBL document CHEMBL1151428, “Capability of 11 antipneumococcal antibiotics to select for resistance by multistep and single-step methodologies” (2007)
In brackets after ≈: the same amount, converted by molar mass.

What was measured:
Assay type in all cases: functional
[1] = system: Streptococcus pneumoniae; assay: Antimicrobial activity against drug-resistant Streptococcus pneumoniae isolate 24 after 50 passages with moxifloxacin measured after 10 antibiotic-free subculture by multi-step resistance selection technique
Method in brief: (§1)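 Mutants selected by daily broth passage in subinhibitory drug in cation-adjusted Mueller-Hinton broth with 5% lysed horse blood. Stability was tested by 10 daily passages on blood agar without antibiotic, then macrodilution MIC.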

[2] = system: Streptococcus pneumoniae; assay: Antimicrobial activity against drug-resistant Streptococcus pneumoniae isolate 24 by NCCLS M7-A7 method
[3] = system: Streptococcus pneumoniae; assay: Antimicrobial activity against drug-resistant Streptococcus pneumoniae isolate 3009 by NCCLS M7-A7 method
[4] = system: Streptococcus pneumoniae; assay: Antimicrobial activity against drug-resistant Streptococcus pneumoniae isolate 2527 by NCCLS M7-A7 method
[5] = system: Streptococcus pneumoniae; assay: Antimicrobial activity against drug-resistant Streptococcus pneumoniae isolate 1635 by NCCLS M7-A7 method
[6] = system: Streptococcus pneumoniae; assay: Antimicrobial activity against drug-resistant Streptococcus pneumoniae isolate 3274 by NCCLS M7-A7 method
[7] = system: Streptococcus pneumoniae; assay: Antimicrobial activity against drug-resistant Streptococcus pneumoniae isolate 1635 after 49 passages with clarithromycin measured after 10 antibiotic-free subculture by multi-step resistance selection technique
[8] = system: Streptococcus pneumoniae; assay: Antimicrobial activity against drug-resistant Streptococcus pneumoniae isolate 3009 after 21 passages with gemifloxacin measured after 10 antibiotic-free subculture by multi-step resistance selection technique; method in brief: as §1
[9] = system: Streptococcus pneumoniae; assay: Antimicrobial activity against drug-resistant Streptococcus pneumoniae isolate 3665 after 38 passages with moxifloxacin measured after 10 antibiotic-free subculture by multi-step resistance selection technique
[10] = system: Streptococcus pneumoniae; assay: Antimicrobial activity against drug-resistant Streptococcus pneumoniae isolate 3009 after 25 passages with clarithromycin measured after 10 antibiotic-free subculture by multi-step resistance selection technique
[11] = system: Streptococcus pneumoniae; assay: Antimicrobial activity against drug-resistant Streptococcus pneumoniae isolate 1076 after 14 passages with Telithromycin measured after 10 antibiotic-free subculture by multi-step resistance selection technique; method in brief: as §1
[12] = system: Streptococcus pneumoniae; assay: Antimicrobial activity against drug-resistant Streptococcus pneumoniae isolate 1635 after 14 passages with azithromycin measured after 10 antibiotic-free subculture by multi-step resistance selection technique; method in brief: as §1
[13] = system: Streptococcus pneumoniae; assay: Antimicrobial activity against drug-resistant Streptococcus pneumoniae isolate 3676 after 44 passages with clarithromycin measured after 10 antibiotic-free subculture by multi-step resistance selection technique
[14] = system: Streptococcus pneumoniae; assay: Antimicrobial activity against drug-resistant Streptococcus pneumoniae isolate 1076 after 35 passages with moxifloxacin measured after 10 antibiotic-free subculture by multi-step resistance selection technique; method in brief: as §1
[15] = system: Streptococcus pneumoniae; assay: Antimicrobial activity against drug-resistant Streptococcus pneumoniae isolate 3665 by NCCLS M7-A7 method
[16] = system: Streptococcus pneumoniae; assay: Antimicrobial activity against drug-resistant Streptococcus pneumoniae isolate 37 by NCCLS M7-A7 method
[17] = system: Streptococcus pneumoniae; assay: Antimicrobial activity against drug-resistant Streptococcus pneumoniae isolate 3676 after 50 passages with moxifloxacin measured after 10 antibiotic-free subculture by multi-step resistance selection technique
[18] = system: Streptococcus pneumoniae; assay: Antimicrobial activity against drug-resistant Streptococcus pneumoniae isolate 2527 after 14 passages with gemifloxacin measured after 10 antibiotic-free subculture by multi-step resistance selection technique; method in brief: as §1
[19] = system: Streptococcus pneumoniae; assay: Antimicrobial activity against drug-resistant Streptococcus pneumoniae isolate 3274 after 48 passages with Telithromycin measured after 10 antibiotic-free subculture by multi-step resistance selection technique; method in brief: as §1
[20] = system: Streptococcus pneumoniae; assay: Antimicrobial activity against drug-resistant Streptococcus pneumoniae isolate 1635 after 14 passages with clindamycin measured after 10 antibiotic-free subculture by multi-step resistance selection technique
[21] = system: Streptococcus pneumoniae; assay: Antimicrobial activity against drug-resistant Streptococcus pneumoniae isolate 3243 after 29 passages with Telithromycin measured after 10 antibiotic-free subculture by multi-step resistance selection technique; method in brief: as §1
[22] = system: Streptococcus pneumoniae; assay: Antimicrobial activity against drug-resistant Streptococcus pneumoniae isolate 1076 by NCCLS M7-A7 method
[23] = system: Streptococcus pneumoniae; assay: Antimicrobial activity against drug-resistant Streptococcus pneumoniae isolate 3243 after 33 passages with azithromycin measured after 10 antibiotic-free subculture by multi-step resistance selection technique; method in brief: as §1
[24] = system: Streptococcus pneumoniae; assay: Antimicrobial activity against drug-resistant Streptococcus pneumoniae isolate 3009 after 50 passages by multi-step resistance selection technique
Method in brief: (§2)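 Daily serial passage in subinhibitory drug levels in 1 ml cation-adjusted Mueller-Hinton broth with 5% lysed horse blood; fresh broth for tigecycline. Each day, 10 μl were taken from the tube one to two dilutions below the MIC whose turbidity matched the growth control, and used to set the next MIC. […] MIC by macrodilution.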

[25] = system: Streptococcus pneumoniae; assay: Antimicrobial activity against drug-resistant Streptococcus pneumoniae isolate 3243 by NCCLS M7-A7 method
[26] = system: Streptococcus pneumoniae; assay: Antimicrobial activity against drug-resistant Streptococcus pneumoniae isolate 3665 after 26 passages with clarithromycin measured after 10 antibiotic-free subculture by multi-step resistance selection technique
[27] = system: Streptococcus pneumoniae; assay: Antimicrobial activity against drug-resistant Streptococcus pneumoniae isolate 2527 after 20 passages with azithromycin measured after 10 antibiotic-free subculture by multi-step resistance selection technique; method in brief: as §1
[28] = system: Streptococcus pneumoniae; assay: Antimicrobial activity against drug-resistant Streptococcus pneumoniae isolate 2527 after 50 passages by multi-step resistance selection technique; method in brief: as §2
[29] = system: Streptococcus pneumoniae; assay: Antimicrobial activity against drug-resistant Streptococcus pneumoniae isolate 1635 after 50 passages by multi-step resistance selection technique
Method in brief: (§3)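 Daily serial passage in subinhibitory drug levels in 1 ml cation-adjusted Mueller-Hinton broth with 5% lysed horse blood; fresh broth for tigecycline. Each day, 10 μl were taken from the tube one to two dilutions below the MIC whose turbidity matched the growth control, and used to set the next MIC. MIC by macrodilution.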

[30] = system: Streptococcus pneumoniae; assay: Antimicrobial activity against drug-resistant Streptococcus pneumoniae isolate 1077 after 15 passages with Telithromycin measured after 10 antibiotic-free subculture by multi-step resistance selection technique; method in brief: as §1
[31] = system: Streptococcus pneumoniae; assay: Antimicrobial activity against drug-resistant Streptococcus pneumoniae isolate 3243 after 41 passages with clarithromycin measured after 10 antibiotic-free subculture by multi-step resistance selection technique
[32] = system: Streptococcus pneumoniae; assay: Antimicrobial activity against drug-resistant Streptococcus pneumoniae isolate 3009 after 18 passages with levofloxacin measured after 10 antibiotic-free subculture by multi-step resistance selection technique; method in brief: as §1
[33] = system: Streptococcus pneumoniae; assay: Antimicrobial activity against drug-resistant Streptococcus pneumoniae isolate 3009 after 19 passages with moxifloxacin measured after 10 antibiotic-free subculture by multi-step resistance selection technique; method in brief: as §1
[34] = system: Streptococcus pneumoniae; assay: Antimicrobial activity against drug-resistant Streptococcus pneumoniae isolate 3676 after 14 passages with Telithromycin measured after 10 antibiotic-free subculture by multi-step resistance selection technique
[35] = system: Streptococcus pneumoniae; assay: Antimicrobial activity against drug-resistant Streptococcus pneumoniae isolate 3676 after 50 passages by multi-step resistance selection technique
Method in brief: (§4)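 Daily serial passage in broth at subinhibitory drug levels: 1 ml cation-adjusted Mueller-Hinton broth with 5% lysed horse blood; fresh broth for tigecycline. Each day 10 μl inoculum taken from the tube one to two dilutions below MIC matching growth-control turbidity, used to set next MIC. Continued until ≥8-fold MIC rise, minimum 14, maximum 50 passages; MIC read by macrodilution.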

[36] = system: Streptococcus pneumoniae; assay: Antimicrobial activity against drug-resistant Streptococcus pneumoniae isolate 3665 after 50 passages by multi-step resistance selection technique; method in brief: as §4
[37] = system: Streptococcus pneumoniae; assay: Antimicrobial activity against drug-resistant Streptococcus pneumoniae isolate 3274 after 50 passages by multi-step resistance selection technique; method in brief: as §3
[38] = system: Streptococcus pneumoniae; assay: Antimicrobial activity against drug-resistant Streptococcus pneumoniae isolate 24 after 50 passages by multi-step resistance selection technique; method in brief: as §3
[39] = system: Streptococcus pneumoniae; assay: Antimicrobial activity against drug-resistant Streptococcus pneumoniae isolate 3243 after 50 passages by multi-step resistance selection technique; method in brief: as §2

Row | SMILES | MIC [1] [µg/mL] | MIC [2] [µg/mL] | MIC [3] [µg/mL] | MIC [4] [µg/mL] | MIC [5] [µg/mL] | MIC [6] [µg/mL] | MIC [7] [µg/mL] | MIC [8] [µg/mL] | MIC [9] [µg/mL] | MIC [10] [µg/mL] | MIC [11] [µg/mL] | MIC [12] [µg/mL] | MIC [13] [µg/mL] | MIC [14] [µg/mL] | MIC [15] [µg/mL] | MIC [16] [µg/mL] | MIC [17] [µg/mL] | MIC [18] [µg/mL] | MIC [19] [µg/mL] | MIC [20] [µg/mL] | further results
1 | CC[C@H]1OC(=O)[C@H](C)C(=O)[C@H](C)[C@@H](O[C@@H]2O[C@H](C)C[C@H](N(C)C)[C@H]2O)[C@](C)(OC)C[C@@H](C)C(=O)[C@H](C)[C@H]2N(CCCCn3cnc(-c4cccnc4)c3)C(=O)O[C@]12C [TELITHROMYCIN] | 0.25 (≈ 0.308 µM) | 0.25 (≈ 0.308 µM) | 0.016 (≈ 0.0197 µM) | 0.004 (≈ 0.00493 µM) | 0.004 (≈ 0.00493 µM) | 0.004 (≈ 0.00493 µM) | 0.016 (≈ 0.0197 µM) | 0.03 (≈ 0.0369 µM) | 0.125 (≈ 0.154 µM) | 0.06 (≈ 0.0739 µM) | > 64 | 0.004 (≈ 0.00493 µM) | 0.03 (≈ 0.0369 µM) | 1 (≈ 1.23 µM) | 0.125 (≈ 0.154 µM) | 0.25 (≈ 0.308 µM) | 0.06 (≈ 0.0739 µM) | 0.004 (≈ 0.00493 µM) | 0.5 (≈ 0.616 µM) | 0.008 (≈ 0.00985 µM) | MIC [21]: 0.06 µg/mL (≈ 0.0739 µM); MIC [22]: 0.5 µg/mL (≈ 0.616 µM); MIC [23]: 0.06 µg/mL (≈ 0.0739 µM); MIC [24]: 0.03 µg/mL (≈ 0.0369 µM); MIC [25]: 0.004 µg/mL (≈ 0.00493 µM); MIC [26]: 0.06 µg/mL (≈ 0.0739 µM); MIC [27]: 0.03 µg/mL (≈ 0.0369 µM); MIC [28]: 0.016 µg/mL (≈ 0.0197 µM); MIC [29]: 0.008 µg/mL (≈ 0.00985 µM); MIC [30]: 0.25 µg/mL (≈ 0.308 µM); MIC [31]: 0.016 µg/mL (≈ 0.0197 µM); MIC [32]: 0.016 µg/mL (≈ 0.0197 µM); MIC [33]: 0.008 µg/mL (≈ 0.00985 µM); MIC [34]: 0.06 µg/mL (≈ 0.0739 µM)
2 | CO/N=C1\CN(c2nc3c(cc2F)c(=O)c(C(=O)O)cn3C2CC2)CC1CN (stereo unspecified) [GEMIFLOXACIN] | 0.5 (≈ 1.28 µM) | 0.016 (≈ 0.0411 µM) | 0.016 (≈ 0.0411 µM) | 0.25 (≈ 0.642 µM) | 0.016 (≈ 0.0411 µM) | 0.016 (≈ 0.0411 µM) | 0.03 (≈ 0.077 µM) | 2 (≈ 5.14 µM) | 0.125 (≈ 0.321 µM) | 0.03 (≈ 0.077 µM) | 0.25 (≈ 0.642 µM) | 0.03 (≈ 0.077 µM) | 0.03 (≈ 0.077 µM) | 0.5 (≈ 1.28 µM) | 0.016 (≈ 0.0411 µM) | 0.016 (≈ 0.0411 µM) | 1 (≈ 2.57 µM) | 2 (≈ 5.14 µM) | 0.03 (≈ 0.077 µM) | 0.03 (≈ 0.077 µM) | MIC [35]: 0.03 µg/mL (≈ 0.077 µM); MIC [36]: 0.06 µg/mL (≈ 0.154 µM); MIC [37]: 0.06 µg/mL (≈ 0.154 µM); MIC [38]: 0.03 µg/mL (≈ 0.077 µM); MIC [21]: 0.03 µg/mL (≈ 0.077 µM); MIC [22]: 0.25 µg/mL (≈ 0.642 µM); MIC [23]: 0.03 µg/mL (≈ 0.077 µM); MIC [25]: 0.016 µg/mL (≈ 0.0411 µM); MIC [26]: 0.03 µg/mL (≈ 0.077 µM); MIC [27]: 0.25 µg/mL (≈ 0.642 µM); MIC [39]: 0.06 µg/mL (≈ 0.154 µM); MIC [29]: 0.06 µg/mL (≈ 0.154 µM); MIC [30]: 0.25 µg/mL (≈ 0.642 µM); MIC [31]: 0.03 µg/mL (≈ 0.077 µM); MIC [32]: 1 µg/mL (≈ 2.57 µM); MIC [33]: 0.125 µg/mL (≈ 0.321 µM); MIC [34]: 0.06 µg/mL (≈ 0.154 µM)
